In ChEMBL document CHEMBL1140019, “Primary amides as selective inhibitors of cathepsin K” (Bioorg Med Chem Lett, 2007):

Experiments:
Cathepsin K = Cathepsin K (Homo sapiens, UniProt P43235); test: Inhibition of humanized rabbit cathepsin K
Outline: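 IC50 was measured against the humanized rabbit enzyme and is the mean of at least four independent titrations, reported with SEM.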

Cathepsin B = Cathepsin B (Homo sapiens, UniProt P07858); test: Inhibition of human cathepsin B
Procathepsin L = Procathepsin L (Homo sapiens, UniProt P07711); test: Inhibition of human cathepsin L
Sequence of Procathepsin L (P07711 whole entry): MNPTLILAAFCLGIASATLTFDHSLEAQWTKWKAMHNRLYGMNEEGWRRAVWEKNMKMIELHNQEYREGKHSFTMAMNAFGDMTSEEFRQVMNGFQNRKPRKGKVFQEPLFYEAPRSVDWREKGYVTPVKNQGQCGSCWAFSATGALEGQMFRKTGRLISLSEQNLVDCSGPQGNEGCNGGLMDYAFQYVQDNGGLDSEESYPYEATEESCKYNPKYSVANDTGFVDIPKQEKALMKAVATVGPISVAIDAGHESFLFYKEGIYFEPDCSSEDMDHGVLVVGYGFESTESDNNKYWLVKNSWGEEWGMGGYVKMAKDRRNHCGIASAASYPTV

Cathepsin S = Cathepsin S (Homo sapiens, UniProt P25774); test: Inhibition of human cathepsin S
Sequence of Cathepsin S (P25774 whole entry): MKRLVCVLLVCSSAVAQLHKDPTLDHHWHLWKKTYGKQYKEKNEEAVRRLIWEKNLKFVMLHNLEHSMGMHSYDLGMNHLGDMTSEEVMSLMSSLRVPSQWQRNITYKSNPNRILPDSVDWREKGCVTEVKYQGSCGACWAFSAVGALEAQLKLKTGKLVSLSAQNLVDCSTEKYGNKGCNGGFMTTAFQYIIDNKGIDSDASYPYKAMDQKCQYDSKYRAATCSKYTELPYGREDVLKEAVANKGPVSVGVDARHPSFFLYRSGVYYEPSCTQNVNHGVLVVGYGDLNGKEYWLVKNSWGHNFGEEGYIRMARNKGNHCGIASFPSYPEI

SMILES | IC50 (Cathepsin K) | IC50 (Cathepsin B) | IC50 (Procathepsin L) | IC50 (Cathepsin S)
CC(C)C[C@H](N[C@@H](c1ccc(-c2ccc(S(C)(=O)=O)cc2)cc1)C(F)(F)F)C(=O)N[C@@H](CS(C)(=O)=O)C(N)=O | 109 nM |  |  | 
CSCC[C@H](NC(=O)[C@H](CC(C)C)N[C@@H](c1ccc(-c2ccc(S(C)(=O)=O)cc2)cc1)C(F)(F)F)C(=O)NCc1ccccc1 | 87 nM |  |  | 
CNC(=O)[C@H](CCSC)NC(=O)[C@H](CC(C)C)N[C@@H](c1ccc(-c2ccc(S(C)(=O)=O)cc2)cc1)C(F)(F)F | 67 nM |  |  | 
CC(C)C[C@H](N[C@@H](c1ccc(-c2ccc(S(C)(=O)=O)cc2)cc1)C(F)(F)F)C(=O)N[C@H](Cc1ccccc1)C(N)=O | 6070 nM |  |  | 
COC(=O)[C@H](CCSC)NC(=O)[C@H](CC(C)C)N[C@@H](c1ccc(-c2ccc(S(C)(=O)=O)cc2)cc1)C(F)(F)F | 27 nM |  |  | 
CC(C)C[C@H](N[C@@H](c1ccc(-c2ccc(S(C)(=O)=O)cc2)cc1)C(F)(F)F)C(=O)N[C@H](C#N)Cc1ccccc1 | 0.6 nM |  |  | 
CC(C)C[C@H](N[C@@H](c1ccc(-c2ccc(S(C)(=O)=O)cc2)cc1)C(F)(F)F)C(=O)N[C@@H](CCc1ccccc1)C(N)=O | 273 nM |  |  | 
CSCC[C@H](NC(=O)[C@H](CC(C)C)N[C@@H](c1ccc(-c2ccc(S(C)(=O)=O)cc2)cc1)C(F)(F)F)C(=O)O | 120 nM |  |  | 
CSCC[C@H](NC(=O)[C@H](CC(C)C)N[C@@H](c1ccc(-c2ccc(S(C)(=O)=O)cc2)cc1)C(F)(F)F)C(N)=O | 13 nM | > 100000 nM | 55700 nM | 76900 nM
CSCC[C@@H](C#N)NC(=O)[C@H](CC(C)C)N[C@@H](c1ccc(-c2ccc(S(C)(=O)=O)cc2)cc1)C(F)(F)F | 0.2 nM |  |  | 
CC(C)C[C@H](N[C@@H](c1ccc(-c2ccc(S(C)(=O)=O)cc2)cc1)C(F)(F)F)C(=O)NCC(N)=O | 238 nM | > 100000 nM | 63100 nM | 41100 nM
CSCC[C@H](NC(=O)[C@H](CC(C)C)N[C@@H](c1ccc(-c2ccc(S(C)(=O)=O)cc2)cc1)C(F)(F)F)C(=O)N(C)C | 1050 nM |  |  | 

Continued, values first:

IC50 (Cathepsin K) | IC50 (Cathepsin B) | IC50 (Procathepsin L) | IC50 (Cathepsin S) | SMILES
41 nM |  |  |  | CSCC[C@H](NC(=O)[C@H](CC(C)C)N[C@@H](c1ccc(-c2ccc(S(C)(=O)=O)cc2)cc1)C(F)(F)F)C(C)=O
277 nM |  |  |  | CSCC[C@H](NC(=O)[C@H](CC(C)C)N[C@@H](c1ccc(-c2ccc(S(C)(=O)=O)cc2)cc1)C(F)(F)F)C(=O)NCC(F)(F)F
0.9 nM |  |  |  | CC(C)C[C@H](N[C@@H](c1ccc(-c2ccc(S(C)(=O)=O)cc2)cc1)C(F)(F)F)C(=O)N[C@@H](C)C#N
10 nM | > 100000 nM | 17000 nM | 66700 nM | CC(C)C[C@H](N[C@@H](c1ccc(-c2ccc(S(C)(=O)=O)cc2)cc1)C(F)(F)F)C(=O)N[C@@H](Cc1ccccc1)C(N)=O
0.2 nM |  |  |  | CC(C)C[C@H](N[C@@H](c1ccc(-c2ccc(S(C)(=O)=O)cc2)cc1)C(F)(F)F)C(=O)NCC#N
66 nM |  |  |  | CSC[C@H](NC(=O)[C@H](CC(C)C)N[C@@H](c1ccc(-c2ccc(S(C)(=O)=O)cc2)cc1)C(F)(F)F)C(N)=O
238 nM |  |  |  | CSCC[C@H](NC(=O)[C@H](CC(C)C)N[C@@H](c1ccc(-c2ccc(S(C)(=O)=O)cc2)cc1)C(F)(F)F)C(=O)NS(C)(=O)=O
151 nM |  |  |  | CC(C)C[C@H](N[C@@H](c1ccc(-c2ccc(S(C)(=O)=O)cc2)cc1)C(F)(F)F)C(=O)N[C@@H](CCS(C)(=O)=O)C(N)=O
174 nM |  |  |  | CC(C)C[C@H](N[C@@H](c1ccc(-c2ccc(S(C)(=O)=O)cc2)cc1)C(F)(F)F)C(=O)N[C@@H](C)C(N)=O
